ROMK primary: modulators of human ROMK potassium channel; hit rate 2% among 130,000; B-score at 10 µM; Tet-inducible ROMK, thallium flux fluorescence; actives lie on both sides; P48048;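 active means signal ratio slope over the read window, or its plate-corrected B-score, at least 3 SD from the plate mean, either direction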;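 further: B-score of the F/F0 ratio slope over 7 to 12 s after thallium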
Target sequence (P48048 whole entry, looked up): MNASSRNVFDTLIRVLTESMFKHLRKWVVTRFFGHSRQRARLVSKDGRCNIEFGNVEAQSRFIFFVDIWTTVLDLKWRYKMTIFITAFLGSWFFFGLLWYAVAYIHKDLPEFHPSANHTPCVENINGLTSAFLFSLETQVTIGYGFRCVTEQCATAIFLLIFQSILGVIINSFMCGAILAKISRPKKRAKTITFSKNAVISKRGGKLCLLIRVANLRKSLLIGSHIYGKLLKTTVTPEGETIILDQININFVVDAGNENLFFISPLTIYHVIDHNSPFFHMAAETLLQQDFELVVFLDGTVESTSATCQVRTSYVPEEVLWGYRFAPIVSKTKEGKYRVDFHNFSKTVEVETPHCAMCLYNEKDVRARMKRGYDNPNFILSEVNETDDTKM
Diaphorase act: counter-screen for diaphorase-based assays: diaphorase activators and chemical reducers; AID 1229; hit rate 0.005% among 190,000; activation factor at 20 µM; Diaphorase/resazurin coupled assay, resorufin fluorescence, 16 min; active compounds read high; 1 = vehicle wells, 0 = NADH-free wells;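 active means diaphorase activity raised at least twofold by the compound at 20 µM; inactive means activation factor below 2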
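Material: Clostridium kluyveri diaphorase, purified enzyme; Quantity: enzyme 0.07 U/mL final; Medium: HEPES pH 7.4 buffer with MgCl2 and Tween 20; Dosing: single compound dose of 20 µM, 1% DMSO final; Schedule: 16 min reaction at room temperature; Measured by: red resorufin fluorescence at 544/590 nm excitation/emission.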
Diaph inh CS: diaphorase inhibition or chemical oxidation counter-screen | hit rate 0.69% among 190,000 | inhibition, % at 20 µM | diaphorase resazurin-to-resorufin fluorescence, NADH, 16 min; bacterial (C. kluyveri) enzyme, not human;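 active means primary screen inhibition at 20 µM above a set limit, cut at about 50% in these data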;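 further: plate controls were DMSO with full reaction for no effect and wells lacking NADH for full effect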
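Assay system: diaphorase enzyme from Clostridium kluyveri. Quantity: enzyme working solution with 0.14 U/mL diaphorase. Schedule: reaction incubation of 16 min at room temperature. Technique: resorufin fluorescence, excitation 544 nm, emission 590 nm. Controls: No-NADH positive control and DMSO neutral control.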
PMI act hi M6P: PMI (human) activation, high substrate. P34949. activation factor at 20 µM. coupled PMI enzyme assay, resazurin fluorescence, 20 min; active compounds read high; 1 = untreated enzyme, 0 = substrate-free blank. AID 1216. hit rate 0.34% among 190,000;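 active means activation factor of 2 or more at 20 µM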
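Material: human phosphomannose isomerase with PGI, G6PDH, diaphorase coupling enzymes; amount: PMI at 15 ng/mL final; also added: Mannose-6-phosphate 1.0 mM (near-saturating) plus 0.22 mM NADP+; incubation: enzyme reaction with compound 20 min at room temperature; signal: resorufin fluorescence (Ex 544/Em 590 nm) from resazurin via diaphorase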
G6PDH counter: L. mesenteroides G6PDH inhibition counter-screen | inhibition, % at 5 µM | Purified L. mesenteroides G6PDH, diaphorase/resazurin coupled fluorescence, 45 min | hit rate 0.12% among 200,000 | AID 1020; in the data active means inhibition above about 50%
PMI activator: activators of human phosphomannose isomerase | activation factor at 20 µM | AID 1214 | purified human PMI, coupled resazurin fluorescence, 20 min; active compounds read high; 1 = vehicle control, 0 substrate-free wells | hit rate 0.005% among 190,000;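 active means activation factor of 2 or more at 20 µM, relative to plate controls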
Numbers without * were called inactive; x = no result shown. Rows were chosen to be rich in hits. Some 2.2% of all compounds tested hit in one or more screens of this group.

SMILES	ROMK primary	Diaphorase act	Diaph inh CS	PMI act hi M6P	G6PDH counter	PMI activator
CCn1c(C)c(C(C)=O)c(N2CCN(c3ccccn3)CC2)nc1=S	x	0.4	62*	1	2	1
COc1ccc(NC(=S)N2CCCCCC2)cc1OC	0.18	1	5	0.9	6	1
Cc1cccc(NS(=O)(=O)c2cc(OCC(N)=O)c(C)cc2Cl)c1	-2.8	0.8	15	0.9	2	0.9
COc1ccc([N+](=O)[O-])cc1NC(=O)Cc1noc2ccccc12	1.1	0.9	9	1	5	1
S=c1[nH]nc(-c2ccco2)n1/N=C/C=C/c1ccco1	-0.56	0.4	64*	0.8	2	1
O=C(N/N=C/c1cc(Br)cc(Br)c1O)c1ccncc1	x	0.5	52*	1.2	-10	1
O=C1C=C(NC(=O)Nc2ccc(Cl)c(Cl)c2)CCC1	-0.34	1	-3	1.1	2	1.1
CC(=O)c1ccccc1NCC(=O)Nc1ccc(C)cc1	-0.31	0.8	18	1.3	14	1.4
Fc1cccc(Cl)c1CNc1ccc(N2CCCC2)cc1	-0.018	0.2	79*	0.2	22	0.1
CCC(O)CC(C(=O)NNc1ccccc1)C(=O)NNc1ccccc1 (centres undefined)	0.15	1	0	2.8*	3	1.8
Cc1c(Br)c(=O)oc2c(Br)c(O)c(O)cc12	-1.4	0.2	75*	1.3	26	0.9
COc1ccc(OCc2nnc(SCC(=O)NNC(=O)c3ccc(C)cc3)n2C)cc1	x	0.9	14	0.9	-11	0.9
O=C1OCC(CO)(CO)N=C1NNc1ccccc1Cl	x	0.9	10	2*	4	1.6
CC1(C)Oc2ccc(C(=O)NN)cc2NC1=O	0.85	1.1	-12	1.1	7	1
O=C(O)C/C=C(/NC(=O)OCc1ccccc1)C(=O)OCc1ccccc1	0.46	0.9	6	2.8*	9	1.9
CC(C)(C)N=C1C([N+](=O)[O-])=CC=C2C1=NC1(CCCCC1)N2O	x	0.2	76*	0.3	39	0.2
Cc1ccc2cc(C(c3nnnn3CC3CCCO3)N3CCc4ccccc4C3)c(=O)[nH]c2c1 (centres undefined)	0.46	0.5	54*	1.4	-2	1
COc1ccc(N2CSC3=C(C#N)C(c4ccc(OC)c(OC)c4)CC(=O)N3C2)c(OC)c1 (centres undefined)	x	0.4	58*	1.1	43	0.6
Cc1c(NC(=O)COC(=O)C2(c3ccc(F)cc3)CCCC2)c(=O)n(-c2ccccc2)n1C	0.75	0.8	16	0.9	6	1
CCOC(=O)/C(=N\Nc1ccc(Br)cc1)N1CCN(c2ccccc2OC)CC1	-0.79	0.9	7	2.4*	0	1.8
COc1cc(C2C3CN(C)CC=C3C(C#N)=C(N)C2(C#N)C#N)ccc1OC(C)C (centres undefined)	x	0.8	16	0.7	15	1
O=C(NNc1ccc([N+](=O)[O-])cc1)c1ccccc1F	-0.38	1	-5	2.3*	6	1.7
COc1cc(OC)c(C2CC(=O)N3CN(c4ccc(C)cc4)CSC3=C2C#N)cc1OC (centres undefined)	x	0.5	46	0.7	44	0.7
Clc1ccc(-n2ncc3c(NCc4ccco4)ncnc32)cc1	3.9*	1	3	1.2	-2	1.2
CN(C)/C=C1\Oc2ccc3ccccc3c2C1=O	0.079	0.3	70*	0.2	34	0.1
SMILES	ROMK primary	Diaphorase act	Diaph inh CS	PMI act hi M6P	G6PDH counter	PMI activator
COc1ccc(Cc2noc(CN3CCNC(=O)CC3)n2)cc1OC	x	1	2	1	18	1
O=C(NCC1CCCO1)C1CCN(C2CCN(C(=O)Cc3ccsc3)CC2)CC1 (centres undefined)	0.27	0.9	10	1	7	0.9
CC(C)(C)c1cc(N)n2nc(C(C)(C)C)cc2n1	-0.044	0.8	24	0.9	17	0.8
CCOc1ccc2nc(/N=C/c3c(C)[nH]n(-c4ccccc4)c3=O)sc2c1	2.6*	1	0	1.2	-8	1.3
NC(=O)c1cc2ccccc2o/c1=N/NC(=O)c1cccs1	-0.039	0.3	69*	1	2	0.9
CC1CCCCC12NC(=O)N(Cc1cc(=O)n3ccsc3n1)C2=O (centres undefined)	-0.86	x	x	x	x	x
Cc1c(NC(=S)N/N=C/c2ccc([N+](=O)[O-])cc2O)c(=O)n(-c2ccccc2)n1C	1.5	x	x	x	x	x
CCC(=O)N1c2ccccc2NC2=C(C(=O)CC(c3ccco3)C2)C1c1ccco1 (centres undefined)	-0.53	0.9	13	1	-4	0.9
O=C(COC(=O)c1cccc(S(=O)(=O)N2CCCC2)c1)NCc1ccccc1	-0.11	0.9	6	1	-4	1
CC(C)N(CC#CCC(O)(c1ccccc1)C1CCCC1)CCO (centres undefined)	0.095	0.4	60*	1	12	0.4
Cc1cc(=O)[nH]c(N=N/C(=N/Nc2ccc(O)cc2)c2ccccc2)n1	1.2	1	-1	2.3*	18	1.9
COc1ccc(Br)cc1C(=O)Nc1ccc(C(=O)O)cc1	-0.28	0.1	92*	1.1	4	1.1
Cc1cc(C)cc(Nc2cc(=O)n(C3CCCCC3)c(=O)[nH]2)c1	0.38	0.8	17	0.8	2	0.9
O=C1CC(=O)N(Cc2ccco2)C(=S)N1	1.6	0.3	68*	1.5	4	1.3
COc1ccc(S(=O)(=O)N2CCCCCC2)cc1NC(=O)c1c2c(nc3ccccc13)CCN(Cc1ccccc1)C2	-1.6	0.8	19	1	5	0.9
CC(/C=N/n1c(-c2ccco2)n[nH]c1=S)=C\c1ccccc1	x	0.5	50*	0.8	-11	0.8
O=[N+]([O-])c1ccc(C2=Nn3c(Cn4nnc5ccccc54)nnc3SC2)cc1	1.3	x	x	x	x	x
Cc1ccc(-c2n[nH]c(=S)n2/N=C\c2ccco2)cc1	-0.18	0.5	46	0.9	-19	0.9
CC(=O)N1CCN(CC(=O)c2ccc(Br)cc2)CC1	x	0.9	9	2.4*	0	1.8
O=C(NCc1ccccc1)c1ccc2c(=O)[nH]c3c(C(=O)NCC4CCCO4)sc(=S)n3c2c1 (centres undefined)	-0.077	0.3	70*	1	-2	1.1
O=C(NCCN1CCOCC1)c1ccc(NC(=O)C2COc3ccccc3O2)cc1 (centres undefined)	-0.8	1	4	1	3	1
Cc1cc2nc3c(=O)n(C4CCCCC4)c(=O)[nH]c3nc2cc1N	x	0.4	60*	0.4	30	0.5

Screens: PubChem BioAssay, several laboratories
